The target in data set [1] is Vascular endothelial growth factor receptor 2 (Mus musculus, UniProt P35918). As to the kind of experiment: Inhibition of mouse recombinant GST-fused VEGFR2 kinase domain expressed in baculovirus expression system using poly-Glu-Tyr (4:1) as substrate measured after 10 mins in presence of gamma-[33P]-ATP by scintillation counting analysis. Summed up: (§1)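 GST-fused kinase domains were expressed in baculovirus and purified on glutathione-Sepharose. 10 min at ambient temperature, stopped with EDTA. Filter binding and scintillation counting. IC50 by linear regression of percent inhibition.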

Data set [2] deals with Serine/threonine-protein kinase B-raf (Homo sapiens) (UniProt P15056). As to the kind of experiment: Inhibition of human recombinant GST-fused BRAF expressed in baculovirus expression system using poly-Glu-Tyr (4:1) as substrate measured after 10 mins in presence of gamma-[33P]-ATP by scintillation counting analysis. The method, boiled down: as §1
The target in data set [3] is Proto-oncogene tyrosine-protein kinase receptor Ret (Homo sapiens, UniProt P07949). The data set can be described thus: Inhibition of RET (unknown origin) autophosphorylation expressed in mouse NIH3T3 cells by ELISA-based assay. The class given is cell-based. The method, boiled down: (§2)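 Cells were stimulated with the respective ligand. Receptor tyrosine kinase autophosphorylation in the presence of compound was quantified by ELISA.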

Data set [4] concerns the target Epidermal growth factor receptor (Homo sapiens, UniProt P00533). As to the kind of experiment: Inhibition of EGFR (unknown origin) autophosphorylation expressed in human A-431 cells by ELISA-based assay. The class given is cell-based. Summed up:
as §2

Data set [5] has as its target Receptor tyrosine-protein kinase erbB-2 (Homo sapiens, UniProt P04626). The data set can be described thus: Inhibition of ERBB2 (unknown origin) autophosphorylation expressed in human BT-474 cells by ELISA-based assay. The class given is cell-based. Summed up:
as §2

Another data set concerns the target Insulin receptor (Homo sapiens, UniProt P06213). The data set can be described thus: Inhibition of INSR (unknown origin) autophosphorylation expressed in […] by ELISA-based assay. The class given is cell-based. Summed up:
as §2

A further data set deals with Bcr/Abl fusion protein (Homo sapiens, UniProt P00519). As to the kind of experiment: Inhibition of BCR-ABL (unknown origin) autophosphorylation expressed in mouse 32D cells by ELISA-based assay. The class given is cell-based. The method, boiled down:
as §2

Data set [6] concerns BaF3. The data set can be described thus: Antiproliferative activity against mouse BaF3 cells expressing Bcr-ABL assessed as cell growth inhibition measured after 72 hrs by Alamar Blue assay. The note with it: BaF3, 72 h.
Data set [7] deals with BaF3. The data set can be described thus: Antiproliferative activity against mouse BaF3 cells expressing FLT3-ITD assessed as cell growth inhibition measured after 72 hrs by Alamar Blue assay. The settings on record: BaF3, 72 h.
Data set [8] has as its system BaF3. The data set can be described thus: Antiproliferative activity against mouse BaF3 cells expressing Tel-PDGFRbeta assessed as cell growth inhibition measured after 72 hrs by Alamar Blue assay. The settings on record: BaF3, 72 h.
A further data set has as its system HUVEC. As to the kind of experiment: Antiproliferative activity against bFGF-stimulated HUVEC cells assessed as cell growth inhibition measured after 24 hrs by BrdUrd incorporation based spectrophotometric analysis. The settings on record: Homo sapiens.
The subject of data set [9] is Mus musculus. The data set can be described thus: Anti-angiogenesis activity in FVB mouse model assessed as inhibition of VEGF-induced tissue weight at 0.3 mg/kg, po qd treated for 4 to 6 hrs prior to chamber implantation and continuing for 4 days measured after 24 hrs post last dose. The class given is functional, organism-based. The note with it: time 5.0 day. The method, boiled down:
(§3)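 Female FVB mice (18-20 g), porous chambers with VEGF (2 μg/mL) in 0.8 % w/v agar containing heparin 20 U/mL implanted s.c. in flank; compound p.o. once daily in 100 % PEG200 (5 mL/kg) from 4-6 h before implantation for 4 days; tissue removed 24 h after last dose, weighed, lysate assayed for TIE-2 by sandwich ELISA; n=6 per dose, mean ± SEM.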

Data set [10] deals with Mus musculus. As to the kind of experiment: Anti-angiogenesis activity in FVB mouse model assessed as inhibition of VEGF-induced tissue TIE-2 level at 0.3 mg/kg, po qd treated for 4 to 6 hrs prior to chamber implantation and continuing for 4 days measured after 24 hrs post last dose by ELISA analysis. The class given is functional, organism-based. The note with it: time 5.0 day. The method, boiled down:
as §3

Data set [11] can be described thus: Toxicity in VEGF-induced FVB mouse model at 0.3 to 3 mg/kg, po qd treated for 4 to 6 hrs prior to chamber implantation and continuing for 4 days measured after 24 hrs post last dose. The settings on record: in vivo, 120 h, dose 0.3-3 mg/kg, time 5 day. The class given is organism-based. Summed up: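 Female FVB mice (18–20 g), groups of 6. Porous chambers with VEGF (2 μg/mL) in 0.5 mL 0.8 % agar with heparin (20 U/mL) implanted subcutaneously in flank. Oral dosing once daily in 100 % PEG200 (5 mL/kg), starting 4-6 h before implantation, for 4 days; chambers removed 24 h after last dose. Animals observed for signs of toxicity.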

Data set [12] has as its system B16-BL6. As to the kind of experiment: Antitumor activity against mouse B16-BL6 cells implanted in C57BL/6jNpa mouse assessed as metastatic tumor growth inhibition at 3 mg/kg, po qd administered started on day 7 post implantation measured after 21 days relative to control. The class given is functional. The note with it: time 7-21 day, read-out: TGI. Summed up:
(§4)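 Female C57BL/6JNpa mice, 50000 B16/BL6 cells intradermally in both ear pinnae; primary tumor area (mm²) imaged days 7, 14, 21; randomized day 7 into groups of 5-6, oral dosing in PEG200 or PEG300 vehicle daily (or every 2 days) for 14 days; day 21 cervical lymph nodes weighed, metastasis lysates assayed for TIE-2 by ELISA; T/C ratios.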

The test system of data set [13] is B16-BL6. As to the kind of experiment: Antitumor activity against mouse B16-BL6 cells implanted in C57BL/6jNpa mouse assessed as reduction in TIE-2 levels metastases lysate of at 3 mg/kg, po qd administered started on day 7 post implantation measured after 21 days by ELISA analysis. The class given is functional, organism-based. The note with it: time 7-21 day. The method, boiled down:
as §4

Data set [14] in a line: Volume of distribution at steady state in Sprague-Dawley rat at 3 mg/kg, iv measured upto 24 hrs by HPLC/UV analysis. The class given is ADME, organism-based. The settings on record: in vivo, read-out: Vdss. The method, boiled down:
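Female Sprague Dawley rats, 8 weeks, jugular vein and femoral artery catheters, 96 h recovery. IV 3 mg/kg in ethanol/NMP/PEG400/D5W (10/10/50/30), n=2.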

Data set [15] in a line: Dose normalized AUC(0 to infinity) in Sprague-Dawley rat at 50 mg/kg, po measured upto 24 hrs by HPLC/UV analysis. The settings on record: in vivo. The class given is ADME, organism-based. The method, boiled down: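 Female Sprague Dawley rats, 8 weeks old, catheterized. Oral suspension in 0.5 % carboxymethyl cellulose at 50 mg/kg, n=3. Bioavailability taken against 3 mg/kg iv. Plasma sampled 5 min–24 h. Cmax and AUC(0–∞) dose-normalized.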

Data set [16] is described as follows: Toxicity in C57BL/6jNpa mouse harbouring mouse B16-BL6 cells assessed as effect on hematocrit levels at 3 mg/kg, po qd administered started on day 7 post implantation measured after 21 days. The class given is organism-based. The note with it: in vivo, 504 h, time 7-21 day. Summed up:
(§5)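 B16/BL6 melanoma cells (50000) injected intradermally into dorsal pinna of both ears of female mice (18–20 g). Randomized on day 7 into groups of 5-6 by primary tumor size, then dosed orally once daily for 14 days in PEG300 or PEG200. Sacrificed day 21; blood analysed directly for platelets, red and white cell counts, hematocrit. Body and spleen weight recorded versus healthy naive mouse.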

The nature of data set [17]: Toxicity in C57BL/6jNpa mouse harbouring mouse B16-BL6 cells assessed as effect on white blood cell count at 3 mg/kg, po qd administered started on day 7 post implantation measured after 21 days. The class given is organism-based. The settings on record: in vivo, 504 h, time 7-21 day. The method, boiled down: as §5

Each structure is given as a SMILES string. The source made the active and inactive calls. The calls are words filed in the database; no cut-off is given here.

Vascular endothelial growth factor receptor 2, sequence (P35918 whole entry, the tested form may be a part): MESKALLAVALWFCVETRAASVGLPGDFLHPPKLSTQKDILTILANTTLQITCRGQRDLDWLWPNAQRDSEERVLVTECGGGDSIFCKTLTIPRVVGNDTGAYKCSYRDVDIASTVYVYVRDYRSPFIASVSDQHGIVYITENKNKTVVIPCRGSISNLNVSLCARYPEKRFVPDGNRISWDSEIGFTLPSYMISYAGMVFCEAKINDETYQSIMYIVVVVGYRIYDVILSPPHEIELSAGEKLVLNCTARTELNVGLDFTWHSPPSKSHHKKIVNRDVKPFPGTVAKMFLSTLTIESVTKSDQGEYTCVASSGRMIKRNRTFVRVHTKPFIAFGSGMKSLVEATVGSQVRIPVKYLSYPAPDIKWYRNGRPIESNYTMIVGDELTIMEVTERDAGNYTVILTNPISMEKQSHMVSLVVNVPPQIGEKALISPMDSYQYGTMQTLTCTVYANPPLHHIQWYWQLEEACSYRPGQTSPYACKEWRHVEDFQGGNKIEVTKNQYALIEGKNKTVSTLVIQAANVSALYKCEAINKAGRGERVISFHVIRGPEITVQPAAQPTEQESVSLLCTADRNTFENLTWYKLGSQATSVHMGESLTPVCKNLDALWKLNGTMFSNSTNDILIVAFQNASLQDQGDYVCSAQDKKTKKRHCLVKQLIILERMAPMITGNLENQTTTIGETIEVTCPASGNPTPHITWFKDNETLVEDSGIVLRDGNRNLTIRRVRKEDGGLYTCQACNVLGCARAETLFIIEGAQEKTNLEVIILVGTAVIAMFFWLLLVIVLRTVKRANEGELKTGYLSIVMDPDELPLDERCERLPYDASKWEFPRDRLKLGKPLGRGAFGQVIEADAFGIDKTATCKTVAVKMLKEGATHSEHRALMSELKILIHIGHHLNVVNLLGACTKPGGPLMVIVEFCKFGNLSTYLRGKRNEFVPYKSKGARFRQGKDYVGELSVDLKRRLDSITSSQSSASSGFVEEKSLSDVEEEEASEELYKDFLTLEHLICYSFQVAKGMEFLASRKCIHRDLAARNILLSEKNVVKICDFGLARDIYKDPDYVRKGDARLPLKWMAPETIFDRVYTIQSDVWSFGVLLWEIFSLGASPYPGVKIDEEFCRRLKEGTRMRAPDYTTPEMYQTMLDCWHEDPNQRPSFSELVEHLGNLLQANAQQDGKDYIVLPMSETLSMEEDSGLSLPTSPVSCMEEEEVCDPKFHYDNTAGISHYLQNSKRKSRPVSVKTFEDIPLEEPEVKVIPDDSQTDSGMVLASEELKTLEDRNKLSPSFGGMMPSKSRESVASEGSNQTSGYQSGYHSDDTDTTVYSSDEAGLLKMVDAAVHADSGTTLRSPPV
Bcr/Abl fusion protein, sequence (P00519 whole entry, the tested form may be a part): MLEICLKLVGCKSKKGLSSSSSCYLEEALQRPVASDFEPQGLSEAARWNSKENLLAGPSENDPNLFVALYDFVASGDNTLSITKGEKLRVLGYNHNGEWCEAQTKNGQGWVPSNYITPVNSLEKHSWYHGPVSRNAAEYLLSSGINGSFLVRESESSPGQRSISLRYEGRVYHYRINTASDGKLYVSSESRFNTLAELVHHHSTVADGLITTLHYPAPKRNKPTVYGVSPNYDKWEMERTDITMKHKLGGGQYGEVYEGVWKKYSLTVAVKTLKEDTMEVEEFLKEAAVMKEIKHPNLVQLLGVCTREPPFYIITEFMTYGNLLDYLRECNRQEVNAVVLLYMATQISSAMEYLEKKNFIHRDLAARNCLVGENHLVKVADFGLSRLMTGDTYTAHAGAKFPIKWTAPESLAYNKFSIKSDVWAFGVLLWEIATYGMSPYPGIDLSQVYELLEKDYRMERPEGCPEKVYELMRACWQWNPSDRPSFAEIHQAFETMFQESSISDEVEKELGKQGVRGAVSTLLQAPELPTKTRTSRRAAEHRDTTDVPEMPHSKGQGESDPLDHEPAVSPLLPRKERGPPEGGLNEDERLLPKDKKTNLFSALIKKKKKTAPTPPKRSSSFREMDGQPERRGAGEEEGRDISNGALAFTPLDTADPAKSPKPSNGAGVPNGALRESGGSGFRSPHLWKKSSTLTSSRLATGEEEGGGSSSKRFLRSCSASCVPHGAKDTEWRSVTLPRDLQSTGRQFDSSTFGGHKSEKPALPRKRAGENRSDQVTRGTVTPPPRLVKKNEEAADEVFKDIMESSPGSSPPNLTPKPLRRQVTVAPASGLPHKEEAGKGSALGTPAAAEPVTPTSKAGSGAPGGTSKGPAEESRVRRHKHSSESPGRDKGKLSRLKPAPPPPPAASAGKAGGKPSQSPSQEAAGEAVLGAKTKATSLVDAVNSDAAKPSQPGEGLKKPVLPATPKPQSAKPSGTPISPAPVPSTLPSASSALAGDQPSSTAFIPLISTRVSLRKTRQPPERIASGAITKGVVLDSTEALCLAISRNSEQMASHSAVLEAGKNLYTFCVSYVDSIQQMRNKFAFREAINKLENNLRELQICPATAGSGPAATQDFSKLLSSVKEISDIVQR
Bcr/Abl fusion protein, sequence (P11274 whole entry, further chain, the tested form may be a part): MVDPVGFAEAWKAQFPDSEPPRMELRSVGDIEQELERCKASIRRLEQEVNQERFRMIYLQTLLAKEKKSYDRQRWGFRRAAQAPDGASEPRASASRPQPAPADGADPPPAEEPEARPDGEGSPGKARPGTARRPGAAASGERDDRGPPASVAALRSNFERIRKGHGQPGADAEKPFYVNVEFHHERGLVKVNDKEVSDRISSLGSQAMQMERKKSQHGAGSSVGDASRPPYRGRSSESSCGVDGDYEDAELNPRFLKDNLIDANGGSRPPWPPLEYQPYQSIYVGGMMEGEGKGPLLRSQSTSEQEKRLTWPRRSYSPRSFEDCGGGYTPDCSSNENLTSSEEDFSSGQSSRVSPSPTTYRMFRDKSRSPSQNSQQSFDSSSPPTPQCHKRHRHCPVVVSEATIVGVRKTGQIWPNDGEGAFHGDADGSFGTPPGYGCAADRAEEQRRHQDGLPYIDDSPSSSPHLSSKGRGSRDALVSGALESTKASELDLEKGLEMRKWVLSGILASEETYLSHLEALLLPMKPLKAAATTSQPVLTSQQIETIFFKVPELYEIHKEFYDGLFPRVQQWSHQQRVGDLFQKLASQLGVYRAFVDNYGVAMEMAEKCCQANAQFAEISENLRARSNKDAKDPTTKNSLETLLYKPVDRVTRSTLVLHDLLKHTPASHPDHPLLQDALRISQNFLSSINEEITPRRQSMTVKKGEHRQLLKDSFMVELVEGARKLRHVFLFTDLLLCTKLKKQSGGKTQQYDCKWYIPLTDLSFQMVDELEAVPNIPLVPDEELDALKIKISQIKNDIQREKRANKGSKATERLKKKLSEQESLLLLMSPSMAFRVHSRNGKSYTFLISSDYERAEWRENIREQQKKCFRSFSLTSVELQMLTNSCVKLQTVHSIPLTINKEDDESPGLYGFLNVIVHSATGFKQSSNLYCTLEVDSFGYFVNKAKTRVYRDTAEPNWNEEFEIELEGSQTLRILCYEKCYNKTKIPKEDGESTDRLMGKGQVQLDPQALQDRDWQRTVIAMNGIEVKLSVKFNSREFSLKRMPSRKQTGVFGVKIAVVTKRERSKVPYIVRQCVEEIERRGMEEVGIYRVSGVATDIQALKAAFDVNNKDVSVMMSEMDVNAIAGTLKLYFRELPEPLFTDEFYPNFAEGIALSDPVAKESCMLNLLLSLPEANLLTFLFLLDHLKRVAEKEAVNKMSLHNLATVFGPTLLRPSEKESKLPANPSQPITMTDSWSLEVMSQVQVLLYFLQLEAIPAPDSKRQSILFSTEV
Epidermal growth factor receptor, sequence (P00533 whole entry): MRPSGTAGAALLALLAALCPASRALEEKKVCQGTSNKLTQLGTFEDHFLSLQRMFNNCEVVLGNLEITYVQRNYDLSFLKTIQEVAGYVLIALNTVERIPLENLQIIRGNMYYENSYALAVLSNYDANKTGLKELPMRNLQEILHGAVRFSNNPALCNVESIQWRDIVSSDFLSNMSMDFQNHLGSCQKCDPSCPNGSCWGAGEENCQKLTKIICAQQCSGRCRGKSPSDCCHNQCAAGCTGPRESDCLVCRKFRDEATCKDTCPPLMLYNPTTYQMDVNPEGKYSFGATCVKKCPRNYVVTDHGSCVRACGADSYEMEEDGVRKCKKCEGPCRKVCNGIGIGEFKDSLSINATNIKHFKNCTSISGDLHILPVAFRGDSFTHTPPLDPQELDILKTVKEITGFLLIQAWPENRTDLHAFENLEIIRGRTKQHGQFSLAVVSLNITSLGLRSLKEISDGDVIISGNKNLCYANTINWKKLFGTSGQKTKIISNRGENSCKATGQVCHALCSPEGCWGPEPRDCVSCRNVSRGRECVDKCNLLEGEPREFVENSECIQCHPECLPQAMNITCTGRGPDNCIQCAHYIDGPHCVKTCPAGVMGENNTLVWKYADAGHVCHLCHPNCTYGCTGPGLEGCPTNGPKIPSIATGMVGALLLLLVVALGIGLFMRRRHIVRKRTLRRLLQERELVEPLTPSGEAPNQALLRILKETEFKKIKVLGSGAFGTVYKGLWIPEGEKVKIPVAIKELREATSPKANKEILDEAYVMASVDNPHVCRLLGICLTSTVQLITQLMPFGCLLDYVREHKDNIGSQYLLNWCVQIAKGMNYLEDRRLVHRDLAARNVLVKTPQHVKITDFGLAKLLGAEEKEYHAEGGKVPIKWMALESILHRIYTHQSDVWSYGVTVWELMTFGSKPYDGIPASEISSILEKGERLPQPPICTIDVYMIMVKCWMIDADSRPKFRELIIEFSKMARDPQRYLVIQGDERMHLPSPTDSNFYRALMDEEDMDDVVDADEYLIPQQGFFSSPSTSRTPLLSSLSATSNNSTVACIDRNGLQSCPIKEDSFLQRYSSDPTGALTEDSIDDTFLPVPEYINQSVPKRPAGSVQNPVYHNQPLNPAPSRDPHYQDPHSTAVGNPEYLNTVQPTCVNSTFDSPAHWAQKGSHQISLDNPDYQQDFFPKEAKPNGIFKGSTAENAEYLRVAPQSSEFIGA

Turning to `O=C(Nc1cccc(C(F)(F)F)c1)c1cccc2cc(Oc3cc(CO)ncn3)ccc12` [BFH-772], the IC50 was 1.5 µM in data set [1]; 0.03 µM in [3]; over 0.5 µM in [4]; over 0.5 µM in data set [5]; over 0.5 µM against Insulin receptor; over 0.5 µM against Bcr/Abl fusion protein. In addition, the IC50 in the data set on BaF3 [6] was 7.5 µM; in the data set on BaF3 [7] it was over 10 µM; in the data set on BaF3 [8] it was 0.027 µM; in the data set with HUVEC, over 3 µM. Also, the inhibition entry in [2] is “Active”. For the same compound, the outcome with Mus musculus [9] and in the data set on Mus musculus [10] was Active. Also, the Activity result in data set [11] was “Non-Toxic”. The inhibition in vivo at 3 mg/kg in the data set on B16-BL6 [12] is 71%.

Consider `Nc1nccc(Oc2ccc3c(C(=O)Nc4cccc(C(F)(F)F)c4)cccc3c2)n1`, for which the half-maximal inhibitory concentration (IC50) in [1] was 0.165 µM; in [3], 0.03 µM; in [4] it was over 0.5 µM; in data set [5], over 0.5 µM; against Insulin receptor, over 0.5 µM; on Bcr/Abl fusion protein, over 0.5 µM. The IC50 with BaF3 [6] is 4.75 µM; in the data set on BaF3 [7], over 10 µM; in the data set on BaF3 [8], 0.009 µM; in the data set on HUVEC, over 3 µM. For the same compound, the inhibition entry in [2] is “Active”. Besides, the outcome with B16-BL6 [13] was Active. Further, the Activity entry in data set [11] is “Non-Toxic”. Besides, in the data set on B16-BL6 [12], the inhibition in vivo at 3 mg/kg came to 71%.

In the case of `Nc1cc(Oc2ccc3c(C(=O)Nc4ccc(F)c(C(F)(F)F)c4)cccc3c2)ncn1`, the IC50 was 0.125 µM in data set [1]; over 10 µM in the data set with BaF3 [6]; 4.78 µM in the data set on BaF3 [7]; 0.01 µM with BaF3 [8]; 0.206 µM in the data set on HUVEC. For the same compound, in data set [14], the Vd is 1.5 L/kg. The compound also showed an AUC/dose in [15] of 4.19 µmol·h/L. Moreover, the Activity result in [11], in data set [16] and in [17] was “Non-Toxic” in each case. For the same compound, the inhibition in vivo at 3 mg/kg in the data set on B16-BL6 [12] is 71%.

On to `Nc1nccc(Oc2ccc3c(C(=O)Nc4ccc(F)c(C(F)(F)F)c4)cccc3c2)n1`, for which the IC50 is 0.32 µM in data set [1]; over 10 µM in the data set on BaF3 [6]; 8.2 µM with BaF3 [7]; 0.016 µM in the data set on BaF3 [8]; over 0.01 µM in the data set with HUVEC. In addition, the Vd in data set [14] worked out at 3.5 L/kg. Also, the outcome in the data set on B16-BL6 [13], in the data set with Mus musculus [9] and with Mus musculus [10] was Active. In addition, in [15], the AUC/dose is 1.37 µmol·h/L. Moreover, the Activity result in data set [11], in data set [16] and in [17] was “Non-Toxic” each time. In the data set on B16-BL6 [12], the inhibition in vivo at 3 mg/kg is 71%.

For the compound `Nc1cc(Oc2ccc3c(C(=O)Nc4cccc(C(F)(F)F)c4)cccc3c2)ncn1`, the IC50 in data set [1] was 0.037 µM; in the data set on BaF3 [6], 9.5 µM; in the data set with BaF3 [7], 5.65 µM; in the data set on BaF3 [8], 0.004 µM; with HUVEC, over 3 µM. Besides, in [14], the Vd was 0.9 L/kg. The compound also had an AUC/dose in data set [15] of 0.67 µmol·h/L. For the same compound, the Activity entry in data set [11], in data set [16] and in data set [17] was “Non-Toxic” in each case. In addition, the inhibition in vivo at 3 mg/kg with B16-BL6 [12] turned out to be 71%.

Values taken from ChEMBL document CHEMBL5252510, “A Novel Potent Oral Series of VEGFR2 Inhibitors Abrogate Tumor Growth by Inhibiting Angiogenesis” (J Med Chem, 2016).
